Molecules are shown by their SMILES. Activity calls are given as the source filed them. The calls are words filed in the database; no cut-off is given here.

The term IC50 denotes the midpoint of a concentration-inhibition curve.

In data set [1] the test system is Neurosphere. Kind of data set: Neuroprotective activity against C57BL/6N mouse neurosphere assessed as increase in NPCs spontaneous differentiation by measuring Olig2-positive cells at 2.5 to 5 uM measured after 7 days by immunofluorescence analysis. The settings on record: dose 2.5-5 µM, time 7.0 day. The data set is classed as functional, tissue-based. The procedure, abridged:
(§1)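 Thirty 7-day neurospheres plated on Matrigel-coated coverslips with 2.5 or 5 μM compound or DMSO, differentiated 7 days, fixed in 4% PFA, immunostained for Nestin, DCX, Olig2 or GFAP with Alexa 555 secondaries, DAPI counterstain. Intensity index = marker-positive intensity / total DAPI intensity; mean ± SD of 3 fields per condition.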

The next data set concerns HepG2. Put plainly: Cytotoxicity against human HepG2 cells assessed as cell viability upto 10 uM incubated for 24 hrs by MTT assay. Particulars: hepg2, 24 h. The data set is classed as toxicity, cell-based. In a few lines: (§2)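 HepG2 in MEM with 10% FBS, plated 1.5 × 10⁴ cells/well; after 24 h exposed to 0.010–100 μM compound or vehicle for 24 h. MTT (0.2 mg/mL in PBS) for 2 h at 37 °C, formazan dissolved in DMSO, absorbance at 570 nm. Viability relative to vehicle controls, mean ± SD, n = 4.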
(Tetrazolium dyes change colour on reduction, which living cells bring about.)

The subject of data set [2] is SH-SY5Y. Kind of data set: Neuroprotective activity against H2O2-induced cytotoxicity in human SH-SY5Y cells assessed as increase in cell viability at 1 to 50 uM pretreated for 24 hrs followed by incubation for 1 hr with H2O2 and incubated in drug-free medium for 22 hrs by MUH reagent based spectrophotometric analysis. The settings on record: dose 1-50 µM, time 25.0 hrs. The format is functional. In a few lines: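 SH-SY5Y pretreated 24 h with 1, 10 or 50 μM compound, exposed 1 h to H2O2, then 22 h recovery in drug-free complete medium. H2O2 level printed as 300 μM in methods but 600 μM in figure legend. Viability by MUH fluorescence (ex 330/em 450 nm) vs untreated cells; one-way ANOVA, Tukey.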

Data set [3] can be described thus: Cytotoxicity against human HepG2 cells assessed as reduction in cell viability incubated for 24 hrs by MTT assay. The format is toxicity, cell-based. In a few lines:
as §2

For data set [4], the system named is Neurosphere. Kind of data set: Neuroprotective activity against C57BL/6N mouse neurosphere assessed as effect on neurospheres size at 2.5 to 5 uM measured after 7 days by bright field microscopy. The format is functional, tissue-based. The settings on record: dose 2.5-5 µM, time 7.0 day. In a few lines:
(§3)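 Neurospheres from sub-ventricular zone of 8-month-old male C57BL/6N mice, dissociated with Accutase, plated as single cells 5 × 10³/well in suspension in EGF/FGF2/N2/B27 medium with 2.5–50 μM compound or DMSO for 7 days. Daily brightfield live imaging; sphere count and total area per image, aggregates >400 μm² only.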

The test system of data set [5] is Neurosphere. Kind of data set: Neuroprotective activity against C57BL/6N mouse neurosphere assessed as increase in NPC proliferation by measuring increase in neurospheres number at 2.5 to 5 uM measured after 7 days by bright field microscopy. The format is functional, tissue-based. Particulars: dose 2.5-5 µM, time 7.0 day. In a few lines:
as §3

Data set [6] deals with Neurosphere. Kind of data set: Neuroprotective activity against C57BL/6N mouse neurosphere assessed as increase in NPCs spontaneous differentiation by measuring decrease in Nestin-positive cells at 2.5 to 5 uM measured after 7 days by immunofluorescence analysis. The settings on record: dose 2.5-5 µM, time 7.0 day. The data set is classed as functional, cell-based. The procedure, abridged:
as §1

Data set [7] concerns Neurosphere. Put plainly: Neuroprotective activity against C57BL/6N mouse neurosphere assessed as increase in NPCs spontaneous differentiation by measuring increase in DCX-positive cells at 2.5 to 5 uM measured after 7 days by immunofluorescence analysis. Particulars: dose 2.5-5 µM, time 7.0 day. The format is functional, cell-based. The procedure, abridged: as §1
The subject of data set [8] is SH-SY5Y. Put plainly: Potentiation of H2O2-induced cytotoxicity in human SH-SY5Y cells assessed as cell viability at 50 uM pretreated for 24 hrs followed by incubation for 1 hr with H2O2 and incubated in drug-free medium for 22 hrs by MUH reagent based spectrophotometric analysis (reference value: 50.8%). The data set is classed as functional. Particulars: time 25 hrs, read-out: Activity.

Data set [9] concerns SH-SY5Y. Kind of data set: Cytotoxicity against human SH-SY5Y cells assessed as cell viability at 100 uM incubated for 24 to 72 hrs by MUH reagent based spectrophotometric analysis. The settings on record: time 24-72 hrs, read-out: Activity. The format is functional. The procedure, abridged: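 SH-SY5Y in DMEM/10% FBS seeded 0.75 × 10⁴ cells/well, after 24 h treated with 0.1–100 μM for 24, 48 or 72 h. Washed, incubated with MUH 0.01 mg/mL in PBS 30 min at 37 °C in the dark; fluorescence ex 330/em 450 nm, normalized to untreated cells. IC50 by nonlinear regression, log(inhibitor) vs normalized response.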

Data set [10] has as its system Neurosphere. Put plainly: Toxicity against C57BL/6N mouse neurosphere at 25 to 50 uM measured after 7 days by bright filed microscopy. The data set is classed as tissue-based. Particulars: in vitro, 168 h. The procedure, abridged: as §3
The target of data set [11] is Histone deacetylase (Homo sapiens) (UniProt Q13547+O15379+Q9UBN7+Q92769+Q9UQL6+Q8WUI4+Q9BY41+Q96DB2+P56524+Q9UKV0+Q969S8). Put plainly: Inhibition of HDAC in human SH-SY5Y cells assessed as hyperacetylation of histone H2/H3 at 5 uM incubated for 6 hrs by western blot analysis. The format is cell-based. In a few lines:
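SH-SY5Y seeded at 20 × 10⁴ cells/cm², after 48 h given 5 μM compound or vehicle for 6 h. Nuclei isolated, histones acid-extracted (0.4 N H2SO4, 4 °C 1 h), acetone-precipitated, run on 15% gel and blotted with anti-acetyl-lysine antibody, ECL detection; densitometry normalized to H1.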
For orientation: A western blot detects proteins with antibodies after separation by electrophoresis.

The test system of data set [12] is SH-SY5Y. Kind of data set: Cytotoxicity against human SH-SY5Y cells assessed as reduction in cell viability at 1 uM pretreated with antioxidant, NAC for 1 hr followed by incubation with drug for 24 hrs by MUH reagent based spectrophotometric analysis. The data set is classed as functional. In a few lines:
(§4)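 SH-SY5Y pretreated 1 h with 2 mM NAC, then exposed to compound at 1 or 10 μM for 24 h. Viability read by MUH hydrolysis (0.01 mg/mL, 30 min, 37 °C; ex 330/em 450 nm) as percent of untreated cells; two-way ANOVA with Tukey post hoc.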

Data set [13] relates to SH-SY5Y. Put plainly: Induction of apoptosis in human SH-SY5Y cells assessed as increase in PARP cleavage by measuring decrease in PARP protein expression at 10 uM incubated for 72 hrs by flow cytometry relative to control. On the set-up: scale not given: the % may be the effect or the level left. The data set is classed as functional. In a few lines: (§5)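 SH-SY5Y cells, cultured in DMEM with 10% FBS at 37 °C and 5% CO2, were treated for 72 h. Cells were fixed in 4% paraformaldehyde and permeabilized with 90% cold methanol. They were stained with anti-PARP (1:100) and then an Alexa Fluor 488 secondary (1:200). Mean fluorescence intensity was read by flow cytometry and expressed as fold change versus control cells.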
Background: In flow cytometry, cells or beads pass a laser one at a time.

Data set [14] deals with SH-SY5Y. Put plainly: Cytotoxicity against human SH-SY5Y cells assessed as reduction in cell viability pretreated with SFN followed by compound treatment by MUH reagent based spectrophotometric analysis. The format is functional.
Data set [15] has as its system SH-SY5Y. Kind of data set: Induction of cell cycle arrest in human SH-SY5Y cells assessed as accumulation of cells at sub-G1 phase at 1 to 10 uM incubated for 72 hrs by propidium iodide staining based flow cytometry. The data set is classed as functional. Particulars: dose 1-10 µM. In a few lines:
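SH-SY5Y exposed to 1 or 10 μM for 72 h, collected, fixed in 70% ice-cold ethanol, stained with propidium iodide-containing cell-cycle reagent 30 min in the dark at room temperature, and analysed by flow cytometry for G0/G1, S, G2/M and sub-G1 fractions; one-way ANOVA, Bonferroni.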

The test system of data set [16] is SH-SY5Y. Put plainly: Cytotoxicity against human SH-SY5Y cells assessed as reduction in cell viability at 10 uM pretreated with antioxidant, NAC for 1 hr followed by incubation with drug for 24 hrs by MUH reagent based spectrophotometric analysis. The data set is classed as functional. In a few lines: as §4
Data set [17] concerns SH-SY5Y. Kind of data set: Induction of apoptosis in human SH-SY5Y cells assessed as increase in PARP cleavage by measuring decrease in PARP protein expression at 1 uM incubated for 72 hrs by flow cytometry relative to control. On the set-up: scale not given: the % may be the effect or the level left. The format is functional. In a few lines: as §5

`CC1=C(NCCCCNC(=O)CS)C(=O)c2ccccc2C1=O`: the outcome with Neurosphere [1], in the data set on SH-SY5Y [2] and with Neurosphere [4] was inactive. Further, the Activity entry is recorded as “Non-Toxic” with HepG2 and “Toxic” in the data set with Neurosphere [10]. For the same compound, the IC50 at 24 h in data set [3] is 25.5 µM. The outcome with Neurosphere [5], in the data set on Neurosphere [6] and in the data set with Neurosphere [7] was Active. In the data set on SH-SY5Y [8], the viability at 50 µM was 28.2%. Besides, the viability at 100 µM in the data set on SH-SY5Y [9] is 70%.
For the compound `CC1=C(NCc2ccc(C(=O)Nc3ccccc3N)cc2)C(=O)c2ccccc2C1=O`, the inhibition entry in [11] was “Active”. Further, the outcome in the data set with SH-SY5Y [12] was inactive. For the same compound, the Activity in the data set on SH-SY5Y [13] was determined as 56.81%; in the data set with SH-SY5Y [17], 44.81%. Also, the outcome in the data set on SH-SY5Y [14], in the data set on SH-SY5Y [15] and in the data set on SH-SY5Y [16] was Active.

The record behind these values is ChEMBL document CHEMBL5532752, “Integrating a quinone substructure into histone deacetylase inhibitors to cope with Alzheimer's disease and cancer” (RSC Med Chem, 2024).
